PMC3286832 (Nature Communications, 2011)

Legend:
GLP catalytic SET domain = GLP catalytic SET domain (Homo sapiens, UniProt Q9H9B1); assay: In vitro methylation assay with GLP catalytic SET domain; type: biochemical; settings: [methyl-3H]AdoMet, SDS–PAGE and fluorography / autoradiogram
Procedure, shortened: (§1)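 E. coli-expressed hG9a or hGLP SET domain (1.6 μM) was incubated with 13.0 μM substrate (mDnmt3a N-terminal fragments or other GST-tagged proteins) and 2.8 μM [methyl-3H]AdoMet in 20 mM Tris–HCl pH 8.5 at 30 °C for 8 min. Products were resolved by SDS–PAGE and detected by fluorography/autoradiography.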

MPP8 chromodomain = target: T1, MPP8 chromodomain (Homo sapiens, UniProt Q99549); assay: Co-crystal structure MPP8 chromodomain–hDNMT3AK47me2 peptide; type: binding
T1 sequence (Q99549 59-118 limits assumed): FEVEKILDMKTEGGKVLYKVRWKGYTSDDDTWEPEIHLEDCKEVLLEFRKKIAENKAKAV

G9a catalytic SET domain = G9a catalytic SET domain (Homo sapiens, UniProt Q96KQ7); assay: In vitro methylation assay with G9a catalytic SET domain; type: biochemical; settings: [methyl-3H]AdoMet, 30 °C, 8 min, pH 8.5, SDS–PAGE and fluorography
G9a catalytic SET domain, sequence (Q96KQ7 1038-1155 limits assumed): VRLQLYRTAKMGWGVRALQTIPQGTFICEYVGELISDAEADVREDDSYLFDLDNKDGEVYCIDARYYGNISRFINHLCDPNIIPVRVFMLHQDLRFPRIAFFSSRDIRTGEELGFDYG
Procedure, shortened: as §1

[1] = test system: DNA methylation, H3K9 methylation, H3K4 methylation; settings: ref [4]; cited from earlier work

GLP catalytic SET domain, sequence (Q9H9B1 1126-1243 limits assumed): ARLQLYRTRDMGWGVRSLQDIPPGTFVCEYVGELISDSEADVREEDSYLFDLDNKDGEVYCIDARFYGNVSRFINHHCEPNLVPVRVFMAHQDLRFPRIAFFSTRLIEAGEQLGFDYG

Molecule	methylation by GLP (GLP catalytic SET domain)	also measured
hDNMT3A K47R (residues 1–223): K47R substitution in hDNMT3A N-terminal domain	eliminates methylation	–
hDNMT3A residues 1–94: GST-tagged hDNMT3A N-terminal fragment	are methylated	–
hDNMT3A residues 1–223: GST-tagged hDNMT3A N-terminal fragment	are methylated	–
YEPSTTARKVGRPGR [hDNMT3AK47me2]	–	pairwise root-mean-square-deviation to MPP8-H3K9me3 structure (MPP8 chromodomain; 54 pairs of main-chain atoms, vs PDB 3QO2): ~ 0.6 Å; binding mode in MPP8 chromodomain (MPP8 chromodomain; crystal structure (3SVM)): bound in an extended conformation in an acidic cleft of the chromodomain
Dnmt3a-N: N-terminal fragment of mouse Dnmt3a (residues 1–274)	methylate the N-terminal fragment of Dnmt3a	methylation by G9a (G9a catalytic SET domain): methylate the N-terminal fragment of Dnmt3a
Nc1ncn([C@H]2C[C@H](O)[C@@H](CO)O2)c(=O)n1 [5-aza-2′-deoxycytidine]	–	effect on DNA, H3K9 and H3K4 methylation [1]: leads to depletion of DNA methylation and of H3K9 methylation, and a corresponding increase in H3K4 methylation
